Measurements published in publication PMC8248431 (The Febs Journal, 2021).

What was measured:
[1] = test system: AncDyPD‐b1 R390A; test: Steady-state kinetics of peroxidase activity, AncDyPD-b1 R390A variant; assay type: biochemical; details: cooperativity model; 25 °C; H2O2 with ABTS as electron donor
How it was run: (§1)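 Purified untagged (SUMO-cleaved) mutant ancestral DyP, expressed in E. coli. H2O2 varied at 25 °C in 50 mM sodium citrate at the ABTS optimal pH 3.0. ABTS was held at its maximum-activity level below substrate inhibition: 10 µM for D222A, D222E and R390K-D222E, 25 µM for R390K, and 50 µM for R390A. Reactions were started with 50–500 nM enzyme, raised to 2.0 µM if activity was low.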

[2] = test system: AncDyPD‐b1 D222A; test: Steady-state kinetics of peroxidase activity, AncDyPD-b1 D222A variant; assay type: biochemical; details: for n (cooperativity constant): cooperativity model, 25 °C, H2O2 with ABTS as electron donor
How it was run: as §1

[3] = test system: AncDyPD‐b1 R390K; test: Steady-state kinetics of peroxidase activity, AncDyPD-b1 R390K variant; assay type: biochemical; details: cooperativity model; 25 °C; H2O2 with ABTS as electron donor
How it was run: as §1

[4] = test system: AncDyPD‐b1 D222E; test: Steady-state kinetics of peroxidase activity, AncDyPD-b1 D222E variant; assay type: biochemical; details: cooperativity model; 25 °C; H2O2 with ABTS as electron donor
How it was run: as §1

[5] = test system: AncDyPD‐b1 R390K‐D222E; test: Steady-state kinetics of peroxidase activity, AncDyPD-b1 R390K-D222E variant; assay type: biochemical; details: cooperativity model; 25 °C; H2O2 with ABTS as electron donor
How it was run: as §1

[6] = test system: Irpex lacteus F17 DyP; details: cited from earlier work
[7] = test system: FtrDyP; test: Mn2+ oxidation by FtrDyP; assay type: biochemical, Funalia (Coriolopsis) trogii; details: Mn^2+ substrate
[8] = test system: AncDyPD‐b1; test: Sulfoxidation; assay type: biochemical; details: 17, 25, and 30 °C, 36 h, pH 3.5, 1.0 mM H2O2, 2.5 mM thioanisole

| Compound | n (cooperativity constant) [1] | n (cooperativity constant) [2] | n (cooperativity constant) [3] | n (cooperativity constant) [4] | n (cooperativity constant) [5] | Km [6] [µM] | k cat [6] [s⁻¹] | further results |
| --- | --- | --- | --- | --- | --- | --- | --- | --- |
| Nc1c(N=Nc2ccc(S(=O)(=O)CCOS(=O)(=O)[O-])cc2)c(S(=O)(=O)[O-])cc2cc(S(=O)(=O)[O-])c(N=Nc3ccc(S(=O)(=O)CCOS(=O)(=O)[O-])cc3)c(O)c12.[Na+].[Na+].[Na+].[Na+] [RB5, Reactive Black 5] | 1 | 2.8 | 2.1 | 2.2 | 2.3 |  |  |  |
| CCn1c(=NN=c2sc3cc(S(=O)(=O)O)ccc3n2CC)sc2cc(S(=O)(=O)O)ccc21 [ABTS, 2,2'‐azino‐bis(3‐ethylbenzothiazoline‐6‐sulfonic acid)] |  |  |  |  |  | 62 | 8356 | fold decrease of KM versus WT ([2]; ABTS oxidation, D222A vs WT): 80 fold; fold lower k cat than WT ([2]; ABTS oxidation, D222A vs WT): 150 fold |
| Nc1c(S(=O)(=O)[O-])cc(Nc2cccc(S(=O)(=O)CCOS(=O)(=O)[O-])c2)c2c1C(=O)c1ccccc1C2=O.[Na+].[Na+] [RB19, Reactive Blue 19] |  |  |  |  |  | 133 | 5345 |  |
| O=S(=O)([O-])[O-].[Mn+2] [Mn^2+, MnSO4] |  |  |  |  |  |  |  | efficiency of FtrDyP relative to AncDyPD‐b1 [7]: 500 times |
| OO [H2O2, hydrogen peroxide] | 1 | 1 | 1.2 | 1.4 | 2.2 |  |  |  |
| CSc1ccccc1 [thioanisole] |  |  |  |  |  |  |  | conversion (peroxygenase activity, sulfoxidation) [8]: no conversion |
